Ecoli tolC: growth inhibitors of E. coli tolC mutant, primary screen, strain BW25113 ΔtolC::kan, 384-well; OD615; growth inhibition, % at 10 µM (by protocol); 2.2% of 65,000 active; AID 573, 2007;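 active = growth inhibition at or above a cutoff equal to the mean over every tested compound plus 3 SD, cut at about 60% in these data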;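 note: growth measured after 20 h incubation at 37 °C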
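Test system: E. coli BW25113 ΔtolC::kan bacteria | Medium: Kanamycin-containing LB broth (50 µg/mL) | Dosing: One dose of 10 µM final | Times: 20 h incubation with compound, 37 °C | Detection: Optical density read at 615 nm | Read-out basis: Percent growth inhibition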
H69AR inhibit: proliferation blockers of H69AR lung cancer cells, primary screen, cell-based, human, 86K library; AID 598, 2007; H69AR lung tumor viability, ATP luminescence, 72 h; active compounds read low; 6% of 85,000 active; viability, % at 10 µM;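 active = viability at or below 40%; inactive = viability above 40%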;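 note: multidrug resistant small cell line overexpressing MRP-1 efflux transporter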
Lung fibro prol: antiproliferative effect on LL 47 fibroblasts – human, LL 47 cells, CellTiter-Glo luminescence, primary screen; LL 47 human lung fibroblast viability, ATP luminescence; active compounds read low; viability, % at 10 µM; 1.1% of 85,000 active; AID 719, 2007;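 active = viability at or below 50% in the single dose screen; inactive = viability above 50%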;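 note: compound exposure lasted 72 h before the ATP readout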
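Material: human lung fibroblast line LL 47, low passage; Evaluation: viability percentage against median untreated-cell control; Buffer or medium: 15% FBS in IMEM; Incubation: 72 h compound exposure at 37 °C after overnight plating; Dosing: 0.1% DMSO in all compound wells; Measured by: CellTiter-Glo luminescence.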
Ecoli WT expand: growth inhibitors of wild-type E. coli, primary screen, strain BW25113, expanded library, OD600; AID 710, 2007; 0.15% of 98,000 active; growth inhibition, % at 100 µM; OD600 absorbance;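 active = growth inhibition above about 50% at one test dose, limit read from the data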;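 note: growth measured after 20 h incubation at 37 °C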
HUVEC inhibit: inhibitors of HUVEC proliferation, primary screen, cell-based, 384-well; AID 648, 2007; viability, % at 10 µM (by protocol); 1.1% of 86,000 active; CellTiter-Glo luminescence, 72 h; active compounds read low;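 active = viability at or below 30%; inactive = viability above 30%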
Jurkat viability: cytotoxicity toward Jurkat T cells, primary screen, cytotoxicity control, cell-based, Jurkat E6.1, 60K MLSMR library. 1.2% of 56,000 active. Jurkat E6.1 viability, ATP luminescence, 48 h. inhibition, % at 4 µM;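 active = inhibition above the mean inhibition of all tested compounds plus 3 SD, cut at about 28% in these data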
Numbers stand for hits; 0 = inactive; - = no result shown. Most compounds without a hit are left out; they make up all but 6.4% or so of the library.

SMILES	Ecoli tolC	H69AR inhibit	Lung fibro prol	Ecoli WT expand	HUVEC inhibit	Jurkat viability
CCOC(=O)C1CCCN(c2nc3ccccc3nc2C(C#N)C(=O)OC(C)COC)C1 (centres undefined)	0	0	0	-	0	-
O=C(N/N=C\c1cc(Br)cs1)C1COc2ccccc2O1 (centres undefined)	-	27.1	0	0	0	-
CCOC(=O)C1=Nc2ccccc2C1=[N+]=[N-]	0	0	0	100	0	-
CC(Oc1ccc(Cl)cc1Cl)c1nc(-c2ccc(NC(=O)c3ccccn3)cc2)no1 (centres undefined)	-	29	0	-	0	-
CCNc1nc(SCCOc2ccc(C)cc2)nc(N(C)C)n1	0	31	0	0	0	0
Cc1ccccc1NC(=O)c1c(-c2ccccc2)noc1C	0	0	0	0	0	0
OCCOCCNc1ncnc2nc[nH]c12	0	0	0	0	0	0
Cc1noc(C)c1CSc1nc2[nH]ncc2c(=O)n1-c1ccccc1	0	-	-	0	-	83.3
Cc1ccc(-c2csc3ncnc(N4CCN(C(=O)c5ccccc5)CC4)c23)cc1	-	22.2	0	0	0	-
COc1ccc(Cl)cc1NC(=O)C(C)N1CCN(C/C=C/c2ccccc2)CC1 (centres undefined)	-	39.6	0	0	0	-
Cc1cccc(-n2c(O)c(C=NC3CCS(=O)(=O)C3)c3ccccc3c2=O)c1 (centres undefined)	-	0	0	0	0	-
O=C(Cn1cnc2c(nnn2Cc2ccc(Cl)cc2)c1=O)NCC1CCCO1 (centres undefined)	0	0	0	0	0	0
Cc1noc(C)c1CSc1nnc2n(-c3ccccc3)c(=O)c3ccccc3n12	0	0	0	-	0	0
Fc1ccc(C2=Nn3c(nnc3-c3n[nH]c4c3CCC4)SC2)cc1	0	0	0	0	0	0
CSc1nc(Oc2ccc3ccccc3c2)c2sccc2n1	-	-	-	0	-	-
O=c1[nH]c2cc3c(cc2cc1CN(CCc1ccccc1)Cc1nnnn1C1CCCC1)OCCO3	0	36	0	0	0	0
COc1ccccc1OCCOc1ccc(/C=C2/C(=N)N3OC(C)=CC3=NC2=O)cc1OC	-	-	-	0	-	-
CC(C)c1nc2oc3c(NCC4CCCO4)ncnc3c2c2c1COC(C)(C)C2 (centres undefined)	-	36	0	0	0	0
COc1ccc(OC)c(NC(=O)Nc2ccccc2C)c1	0	0	0	0	0	0
CCOC(=O)c1sc2nc(C(C)C)c3c(c2c1N)CC(C)(C)OC3	-	0	47.6	0	0	-
CCc1cc(-c2n[nH]c(C)c2Oc2ccc(C(C)C)cc2)c(O)cc1O	-	1.1	0	0	2.5	-
Cc1ccc(C)c(-n2nnnc2Sc2nnnn2-c2ccccc2)c1	0	2.3	24	0	15	30
CC(OC(=O)c1cc2sccc2n1C)C(=O)NCCc1ccccc1 (centres undefined)	0	0	0	0	0	0
CCc1ccc2[nH]c(=O)c(CN(Cc3ccccc3)Cc3nnnn3Cc3ccco3)cc2c1	0	20.7	0	0	0	0
Cc1nn(C)cc1CN(C)C(=O)c1sc2cccc(Cl)c2c1Cl	0	0	0	0	0	0
SMILES	Ecoli tolC	H69AR inhibit	Lung fibro prol	Ecoli WT expand	HUVEC inhibit	Jurkat viability
CCC(c1nnnn1CCc1ccccc1)N(Cc1ccco1)Cc1cc2c(C)ccc(C)c2[nH]c1=O (centres undefined)	-	24.3	0	0	0	0
COc1cc(NC(=O)c2cc3c(=O)n(C)c4ccccc4c3n2C)cc(OC)c1OC	0	0	0	0	0	0
O=c1[nH]c2cc3c(cc2cc1CN(Cc1ccccc1)Cc1nnnn1Cc1ccco1)OCCO3	0	0	0	0	0	0
Cc1ccc(Oc2cc(N3CCOCC3)nc(-c3ccccc3)n2)cc1	-	-	-	0	-	-
CCOC(=O)c1c(-c2ccccc2)nnn1-c1nc(OCC)nc(N2CCCCC2)n1	75	0	0	0	0	0
CCCCNC(=O)CSc1nc2cc3c(cc2c(=O)n1CCCN(CC)CC)OCO3	0	0	0	0	0	-
O=C(CCS(=O)(=O)Cc1ccccc1)Nc1nc2c(s1)CCCC2	0	22	0	0	0	0
COc1ccc(C2C(C(=O)c3ccco3)=C(O)C(=O)N2CCOCCO)cc1OC (centres undefined)	-	0	0	0	0	-
O=c1c2ccccc2nc2c3ccccc3c(NCCN3CCOCC3)nn12	-	19	33	0	0	-
CCOc1ccc(NC(=O)Cn2nnc(-c3ccccc3NC(=O)CC)n2)cc1	0	0	0	0	0	0
Cc1ccc(S(=O)(=O)N(CC(=O)NCc2ccco2)Cc2ccccc2F)cc1	0	0	0	0	0	0
CC(C)(C)CC(C)(C)c1ccc(O)c(CN2CCN(CCC#N)CC2)c1	-	5.8	0	0	0	-
Cc1ccc2cc(CN(CC3CCCO3)S(=O)(=O)c3c(C)ccc4nsnc34)c(=O)[nH]c2c1 (centres undefined)	0	0	0	0	0	0
Cn1c(=O)c2ncn(CC(=O)Nc3ccc(N4CCOCC4)cc3)c2n(C)c1=O	-	-	-	0	-	-
COC(=O)c1ccc(C)c(NS(=O)(=O)c2ccc3c(c2)OCCO3)c1	0	30	0	0	0	92
CC(C)c1cc(C(=O)Nc2cc(Cl)ccc2O)no1	0	0	0	0	0	54.5
O=C(Nc1ccc2nc(-c3ccccn3)[nH]c2c1)C1CCCCC1	-	26	0	0	0	-
COC(=O)c1c(NC(=O)c2ccc(C)o2)sc2c1CCCCC2	63.0	0	0	0	0	0
Cc1cc(N2CCCCC2)nc(SCc2ccc(C#N)cc2)n1	78	0	0	0	0	0
COc1ccc(NC(=O)c2cc3c(=O)n(C)c4ccccc4c3n2C)cc1OC	75	0	0	0	0	0
CC(Nc1nc(N2CCN(S(C)(=O)=O)CC2)nc2ccccc12)c1ccccc1 (centres undefined)	0	0	0	0	14	0
CCC1Oc2nc(SC)nnc2-c2ccccc2N1C(=O)c1ccccc1 (centres undefined)	0	24.8	0	0	0	0
CCOc1ccc(C2NC(=O)C(C#N)=C(S)N2c2ccc(OC)cc2)cc1OC (centres undefined)	-	0	0	0	0	-
COc1cc(NS(=O)(=O)c2ccc(OC)c(C)c2C)c(OC)cc1Cl	65	22	0	0	0	79
Nc1c(Br)cc2oc(-c3ccccc3)nc2c1Br	0	22.1	0	-	0	-
SMILES	Ecoli tolC	H69AR inhibit	Lung fibro prol	Ecoli WT expand	HUVEC inhibit	Jurkat viability
O=C(c1c[nH]c(C(=O)C(Cl)(Cl)Cl)c1)c1ccccc1Cl	-	23	0	0	0	-
COc1nc(C#N)c(N2CCOCC2)o1	0	0	0	0	0	0
CCCCN(CC)c1nc(-c2ccncc2)nc2ccccc12	-	20	0	0	0	-
O=S(=O)(c1ccc2c(c1)nc1n2CCC1)N1CCOCC1	0	0	0	0	0	0
COc1cccc(=O)c2c(C)n(C)c(C)c12	0	0	0	0	0	0
Cc1c(Br)ccc(NC(=O)CCN2C(=O)C3C4CCC(C4)C3C2=O)c1C (centres undefined)	-	-	-	0	-	-
Cc1ccc2[nH]c(=O)c(CN(Cc3ccc4c(c3)OCO4)Cc3nnnn3C3CCCC3)cc2c1	62	11	0	0	0	0
CC(Nc1ccc(Br)cn1)c1cc(Cl)ccc1O (centres undefined)	100	0	0	0	0	0

High-throughput results: PubChem, several laboratories
